Key:
Glucagon receptor [1] = target: T1, Glucagon receptor (Homo sapiens, UniProt P47871); assay: Binding affinity for human Glucagon Receptor
Outline: (§1)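 Competition binding of [125I]glucagon (~25 000 cpm) to plasma membranes (~0.5 μg) from BHK cells transfected with cloned human glucagon receptor; 25 mM HEPES pH 7.4, 0.1% BSA; run in duplicate, 1 h at 37 °C. Bound and free separated by vacuum filtration on GF/C filters, then scintillation counting; IC50 determined.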

Glucagon receptor [2] = target: Glucagon receptor (Rattus norvegicus, UniProt P30082); assay: Binding affinity towards rat Glucagon Receptor
Outline: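 Plasma membranes prepared from livers of male Wistar rats (2 μg protein) incubated with ~50 000 CPM 125I-glucagon in 50 mM HEPES, 5 mM EGTA, 5 mM MgCl2, 0.005% tween-20, pH 7.4. Samples diluted in DMSO. Nonspecific binding defined with excess unlabeled glucagon; 2 h at 30 °C; vacuum filtration, gamma counting; curve fitting gave IC50.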

Glucagon receptor [3] = target: T1, Glucagon receptor; assay: Binding affinity towards human Glucagon Receptor by the displacement of [125I]-glucagon; outline: as §1
[4] = pA2 value for the compound was calculated
Outline: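 BHK cells expressing cloned human glucagon receptor (10^6/mL) in HEPES pH 7.4 buffer with 0.1 mM IBMX and 0.2% BSA. Cells pretreated 10 min at 37 °C with several antagonist concentrations, then challenged with increasing glucagon for 20 min. cAMP measured by RIA; pA2 obtained by Schild analysis of rightward-shifted glucagon concentration-response curves.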

T1 sequence (P47871 whole entry): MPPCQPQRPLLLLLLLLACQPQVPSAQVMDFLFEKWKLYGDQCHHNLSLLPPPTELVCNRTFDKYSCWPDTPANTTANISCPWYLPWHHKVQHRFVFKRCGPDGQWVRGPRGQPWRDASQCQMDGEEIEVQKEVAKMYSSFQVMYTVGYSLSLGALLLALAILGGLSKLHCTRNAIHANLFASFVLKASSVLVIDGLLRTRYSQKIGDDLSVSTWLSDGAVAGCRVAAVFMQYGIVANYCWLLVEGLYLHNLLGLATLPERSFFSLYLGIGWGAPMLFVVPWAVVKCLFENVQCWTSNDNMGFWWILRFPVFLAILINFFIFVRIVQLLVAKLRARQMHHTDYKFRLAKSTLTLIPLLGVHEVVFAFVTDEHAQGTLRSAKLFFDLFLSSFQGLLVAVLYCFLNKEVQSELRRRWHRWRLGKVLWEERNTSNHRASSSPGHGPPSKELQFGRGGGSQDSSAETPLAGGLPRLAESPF
Sequence of Glucagon receptor (Rattus norvegicus, UniProt P30082) (P30082 whole entry): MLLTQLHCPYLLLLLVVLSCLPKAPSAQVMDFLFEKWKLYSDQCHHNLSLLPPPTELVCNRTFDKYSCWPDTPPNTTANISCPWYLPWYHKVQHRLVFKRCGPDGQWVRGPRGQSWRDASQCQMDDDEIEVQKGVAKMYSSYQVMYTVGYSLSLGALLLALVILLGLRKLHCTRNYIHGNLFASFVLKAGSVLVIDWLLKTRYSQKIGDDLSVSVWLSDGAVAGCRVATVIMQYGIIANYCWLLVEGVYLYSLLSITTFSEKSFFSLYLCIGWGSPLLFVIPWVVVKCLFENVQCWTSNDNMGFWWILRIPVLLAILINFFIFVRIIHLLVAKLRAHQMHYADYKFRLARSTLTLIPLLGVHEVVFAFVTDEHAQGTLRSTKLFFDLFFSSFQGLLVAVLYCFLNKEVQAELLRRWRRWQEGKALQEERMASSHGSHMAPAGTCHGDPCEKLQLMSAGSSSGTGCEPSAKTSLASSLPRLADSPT

SMILES | IC50 (Glucagon receptor [1]) [µM] | also measured
CCn1c2ccccc2c2cc(/C=N/NC(=O)c3ccc(O)c(OC)c3)ccc21 | 6.3 | 
O=C(N/N=C/c1ccc(O)c2ccccc12)c1ccc(O)nc1 | > 100 | 
O=C(NNCc1cccc2ccccc12)c1ccc(O)cc1 | > 100 | 
O=C(N/N=C/c1ccc(O)c2ccccc12)c1cc2cc(O)ccc2[nH]1 | > 100 | 
COc1cc(C(=O)N/N=C/c2[nH]cnc2C)ccc1O | > 100 | 
COc1cc(C(=O)N/N=C/c2cnc(O)nc2O)ccc1O | > 100 | 
COc1cc(C(=O)N/N=C/c2ccc(OC(F)(F)F)cc2)ccc1O | 43 | 
O=C(N/N=C/c1ccc(O)c2ccccc12)c1ccc2nccnc2c1 | > 100 | 
COc1cc(C(=O)N/N=C/c2ccc(C(C)(C)C)cc2)ccc1O | 29 | 
O=C(N/N=C/c1ccc(O)c2ccccc12)c1ccc(O)c(CN2CCOCC2)c1 | > 100 | 
COc1cc(/C=N/NC(=O)c2cccc3ccccc23)ccc1O | > 100 | 
O=C(N/N=C/c1ccc(O)c2ccccc12)c1ccc(O)c(Cl)c1 |  | IC50 (Glucagon receptor [2]): 0.027 µM; IC50 (Glucagon receptor [3]): 0.2 µM; pA2 [4]: 6.99
COc1cc(C(=O)N/N=C(\C)c2cccc3ccccc23)ccc1O | > 100 | 
COc1cc(C(=O)N/N=C/c2ccc(/C=C/c3ccccc3)cc2)ccc1O | > 100 | 
O=C(N/N=C/c1ccc(O)c2ccccc12)c1ccc2[nH]ccc2c1 | > 100 | 
COc1cc(C(=O)N/N=C/c2ccc(-c3ccccc3)cc2)ccc1O | 26 | 
COc1cccc(C(=O)N/N=C/c2ccc(OC)c3ccccc23)c1 | > 100 | 
O=C(O)c1ccc(C(=O)N/N=C/c2ccc(O)c3ccccc23)cc1 | > 100 | 
COc1ccc(/C=N/NC(=O)c2ccc(O)cc2)c2ccccc12 | 4.9 | 
Nc1ccc(C(=O)N/N=C/c2ccc(O)c3ccccc23)cc1 | > 100 | 
O=C(N/N=C/c1ccc(O)c2ccccc12)c1ccc(O)cc1 | 1.2 | 

Continued, in another order:

IC50 (Glucagon receptor [1]) [µM] | SMILES | also measured
1.8 | O=C(N/N=C/c1cccc2ccccc12)c1ccc(O)cc1 | 
3.4 | O=C(N/N=C/c1ccc(O)c2ccccc12)c1ccc(O)c(O)c1 | 
34 | O=C(N/N=C/c1ccc(O)c2ccccc12)c1cc(Cl)c(O)c(Cl)c1 | 
> 100 | COc1ccc(/C=N/NC(=O)c2ccc(O)c(OC)c2)cc1 | 
28 | O=C(N/N=C/c1ccc(O)c2ccccc12)c1ccc(O)cc1O | 
43 | COc1cc(C(=O)N/N=C/c2ccc(C(C)C)cc2)ccc1O | 
0.39 | O=C(N/N=C/c1ccc(O)c2ccccc12)c1ccc(O)c(F)c1 | 
10 | COc1cc(C(=O)N/N=C/c2ccnc3ccccc23)ccc1O | 
4.9 | COc1cc(C(=O)N/N=C/c2cccc(Oc3cccc(C(F)(F)F)c3)c2)ccc1O | 
> 100 | COc1cc(C(=O)N/N=C/c2ccc(O)cc2)ccc1O | 
> 100 | COc1ccc(/C=N/NC(=O)c2ccc(O)c(OC)c2)cc1O | 
4.8 | COc1cc(C(=O)N/N=C/c2cccc3ccccc23)ccc1O | 
12 | COc1cc(C(=O)N/N=C/c2ccc(-c3ccc(C)c(Cl)c3)o2)ccc1O | 
2 | Nc1cc(C(=O)N/N=C/c2ccc(O)c3ccccc23)ccc1O | 
2.9 | COc1cc(C(=O)N/N=C/c2ccc(OC)c3ccccc23)ccc1O | 
0.72 | COc1cc(C(=O)N/N=C/c2ccc(O)c3ccccc23)ccc1O | 
0.83 | O=C(N/N=C/c1ccc(O)c2ccccc12)c1ccc(O)c(Br)c1 | 
60 | COc1cc(C(=O)N/N=C/c2ccc(O)c3ccccc23)cc(Cl)c1O | 
8.1 | COc1cc(C(=O)N/N=C/c2ccc(N(C)C)c3ccccc23)ccc1O | 
23 | COc1cc(C(=O)N/N=C/c2c[nH]c3ccccc23)ccc1O | 

— ChEMBL document CHEMBL1134597, “Identification of alkylidene hydrazides as glucagon receptor antagonists” (J Med Chem, 2001)
